Screens deposited in PubChem by several laboratories.
APJ antagonist = antagonists of human APJ apelin receptor | P35414 | CHO-K1 APJ beta-arrestin complementation, luminescence | inhibition, % at 20 µM | 330,000 compounds, 0.32% hits | AID 2521;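 active means inhibition above about 40% at 20 µM, limit read from the data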;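 further: cells challenged with 10 nM apelin-13 agonist together with compound; plate controls were apelin-13 plus DMSO wells for no effect and DMSO wells lacking apelin-13 for full effect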
EBI2 block = EBI2 (human) antagonism; EBI2 beta-arrestin recruitment, luminescence, 7a,25-OHC stimulated; inhibition, % at 5 µM; 360,000 compounds, 0.81% hits; in the data active means inhibition above about 38%;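 further: enzyme fragment complementation signal reports receptor beta-arrestin coupling in cells; 0% = agonist plus DMSO wells and 100% = wells without agonist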
APJ ag = APJ receptor agonism | 330,000 compounds, 0.11% hits | activation, % at 20 µM | AID 2520 | P35414 | CHO-K1 APJ PathHunter beta-arrestin, luminescence; 0% DMSO wells, 100% apelin;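 active means activation more than six SD over the plate average, tested at 20 µM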;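 further: 0% = DMSO alone and 100% = apelin-13 at 10 nM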
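Test system: CHO-K1 APJ beta-arrestin complementation cell line | Compound: Single test compound dose, 20 µM final, 1% DMSO | Incubation: Compound 90 min 25 °C, reagent 1 h | Measured by: beta-gal luminescence | Read-out basis: APJ–arrestin association signal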
CXCR6 block = inhibitors of human CXCR6 receptor; CHO-K1 PathHunter CXCR6 beta-arrestin, luminescence; inhibition, % at 20 µM; 360,000 compounds, 0.36% hits; in the data active means inhibition above about 34%, passing the limit was not always enough;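 further: antagonist mode with CXCL16 agonist at 10 nM final; 0% = 10 nM CXCL16 with DMSO and 100% = unstimulated wells without agonist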
CCR6 antagonist = blocks CCL20-driven beta-arrestin recruitment at human CCR6; P51684; CHO-K1 CCR6 PathHunter beta-arrestin, luminescence, CCL20-stimulated; inhibition, % at 20 µM; 340,000 compounds, 0.49% hits;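 active means compounds whose inhibition of the agonist-driven luminescence signal at 20 µM reaches about 50%, limit read from the data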;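 further: cells stimulated with CCL20 at 14 nM final; plate controls were DMSO with CCL20 for no effect and DMSO without agonist for full effect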
Target sequence (P51684 whole entry, looked up): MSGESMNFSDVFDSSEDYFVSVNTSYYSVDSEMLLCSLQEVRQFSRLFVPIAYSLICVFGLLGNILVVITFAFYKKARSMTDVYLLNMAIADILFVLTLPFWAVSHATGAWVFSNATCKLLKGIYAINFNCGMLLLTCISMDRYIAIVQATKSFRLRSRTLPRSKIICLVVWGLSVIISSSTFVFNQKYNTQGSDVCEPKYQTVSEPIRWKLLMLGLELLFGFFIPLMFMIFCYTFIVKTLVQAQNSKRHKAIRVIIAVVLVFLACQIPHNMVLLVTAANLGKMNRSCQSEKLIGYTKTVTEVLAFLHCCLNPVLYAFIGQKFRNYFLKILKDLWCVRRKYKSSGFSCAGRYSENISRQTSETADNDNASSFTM
FXN GAA850 act = frataxin GAA850 promoter activation | HEK293 lucGAA850 FXN promoter luciferase reporter, 24 h; percent of 10 µM SAHA response | activation, % at 6 µM | 360,000 compounds, 0.56% hits;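 active means activation above the average of all compounds screened plus 3 SD, cutoff fixed separately per campaign, cut at about 7.5% in these data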;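 further: 0% = DMSO wells and 100% = 10 µM SAHA wells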
CXCR6 confirm = CXCR6 antagonism confirmation, single concentration; shares compounds with CXCR6 block; CHO-K1 CXCR6 PathHunter beta-arrestin, luminescence; inhibition, % at 20 µM; 700 compounds, 65% hits;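 active means mean inhibition over four retests above 40%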;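 further: receptor stimulated with 10 nM CXCL16 agonist; beta-galactosidase fragment complementation upon beta-arrestin recruitment to receptor; plate controls were CXCL16 plus DMSO for no effect and DMSO without CXCL16 for full effect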
An asterisk follows results filed as active; x = no result shown. Rows were chosen to be rich in hits. Some 2% of all compounds tested hit in one or more screens of this group.

SMILES | APJ antagonist | EBI2 block | APJ ag | CXCR6 block | CCR6 antagonist | FXN GAA850 act | CXCR6 confirm
CCN(CC(=O)NC(C)(C)C)Cc1nc2c(Br)cc(Br)cc2c(=O)[nH]1 | -12 | 7 | -5 | 54* | x | 1 | 56*
CCN(CC)S(=O)(=O)c1ccc(C)c(C)c1 | 1 | 2 | -6 | -1 | 5 | 2 | x
Cc1ccc2c(c1)C1CN(C)CCC1N2C(=S)NC(=O)c1ccc(Br)cc1 (centres undefined) | 33 | 7 | -5 | 44* | 56* | 1 | 67*
O=C(/C=C1\NC2(CCCC2)Cc2ccccc21)N1CCOCC1 | -1 | -17 | -4 | 12 | 28 | 1 | x
CC(C)CNC(=O)C1(C)CCCCCN1Cc1ccccc1-c1ccccc1 (centres undefined) | x | 10 | x | 37* | x | -4 | 8
Cn1cnc([N+](=O)[O-])c1S(=O)(=O)c1cccc(Cl)c1 | 36 | 21 | -3 | 49* | 59* | 6 | 65*
O=[N+]([O-])c1ccc(N/N=C/c2sc(N3CCOCC3)nc2-c2ccccc2)c(S(=O)(=O)Nc2ccccc2Cl)c1 | x | 15 | x | 54* | 58* | 1 | 60*
N#CC(C#N)=C1C=CC=CN1/C(=C\c1ccco1)C(=O)c1ccccc1 | x | 78* | x | 98* | 100* | -13 | 105*
Cc1ccc(NC(=O)c2nc(S(=O)(=O)Cc3ccccc3)ncc2Cl)cc1 | 18 | 34 | 0 | 59* | 80* | 5 | 57*
CCc1ccc(OCC(=O)N2CCN(c3ccccn3)CC2)c(Br)c1 | -5 | 25 | -1 | 6 | 2 | -1 | x
CCN1C(=O)[C@H]2[C@@H](c3ccc(C(F)(F)F)cc3)N[C@]3(CCCN(Cc4ccco4)C3=O)[C@H]2C1=O | x | -3 | x | 55* | x | -2 | -8
CCC1=NN(C(=O)c2ccc(Br)cc2)C(O)(c2ccccc2)C1 (centres undefined) | 30 | 16 | -5 | 48* | 73* | 1 | 34
Cc1ccc(S(=O)(=O)c2ccc([N+](=O)[O-])cn2)cc1 | 27 | -6 | 2 | 55* | x | 6 | 74*
Cc1ccccc1CS(=O)(=O)c1ncc(Cl)c(C(=O)Nc2ccc(F)cc2)n1 | 0 | 53* | 0 | 58* | x | -6 | 58*
COc1ccc(C(=O)N/N=C/c2cccc3cccnc23)cc1 | 12 | 4 | -4 | 52* | 23 | -2 | 60*
COC(=O)c1csc(C2OC(CO)C(O)C2O)n1 (centres undefined) | x | -7 | x | 3 | x | 1 | x
Cn1c(=S)c2[nH]c(SCC3CCCO3)nc2n(C)c1=O (centres undefined) | x | -12 | x | 2 | 26 | 2 | x
CCC1=NN(C(=O)c2cccc([N+](=O)[O-])c2)C(O)(c2ccc(C)cc2)C1 (centres undefined) | 37 | 2 | -5 | 48* | 66* | -1 | 13
COc1ccc2nc(-n3c(O)c(C4=c5ccccc5=NC4=O)[nH]c3=S)sc2c1 | x | 1 | x | 64* | 78* | 0 | 52*
O=C(Nc1nc2ccccc2n1CCOc1ccccc1)c1ccco1 | 2 | -11 | 0 | 31 | 39 | 2 | x
CCOc1ccc(C(=O)N/N=C/c2cccc3cccnc23)cc1 | 25 | 2 | -3 | 56* | x | 0 | 64*
CC1(c2nnnn2-c2ccc3c(c2)OCCO3)CCC(=O)N1CCCn1ccnc1 (centres undefined) | x | 1 | x | -4 | x | x | x
COc1ccc(C(=O)/C(=C\c2ccco2)N2C=CC=CC2=C(C#N)C#N)cc1 | 86* | 54* | -8 | 84* | 100* | -14 | 103*
COc1cc(/C=C(\C#N)c2nc3ccccc3o2)ccc1O | 32 | 7 | -8 | 49* | 55* | 2 | 43*
O=C(CCc1ccccc1F)N1CCN(c2ccc(C(F)(F)F)cn2)CC1 | 9 | 2 | -1 | -1 | -2 | -1 | x
SMILES | APJ antagonist | EBI2 block | APJ ag | CXCR6 block | CCR6 antagonist | FXN GAA850 act | CXCR6 confirm
COc1cc(S(=O)(=O)NC2CCCC2)c(OC)cc1Cl | 7 | -10 | -1 | 46* | 9 | 1 | 5
CCN(CC(=O)NC(C)(C)C)C(=O)COc1c(Cl)cc(Cl)c2ccc(C)nc12 | 6 | -16 | -3 | 33* | x | 0 | 37
CC1(C(=O)NS(=O)(=O)c2ccc(Cl)cc2)CCN1C(=O)C1CC1 (centres undefined) | x | -8 | x | -1 | x | 1 | x
CC(=O)c1cccc(N(CC(=O)NC2CCCCC2)C(=O)CCC(=O)Nc2nc(C)cs2)c1 | 13 | 5 | 1 | -5 | -1 | -2 | x
N#Cc1nc(-c2ccc(OCc3ccc(Cl)cc3)cc2)oc1N1CCC(C(N)=O)CC1 | 6 | -5 | -2 | 2 | 11 | 1 | x
COc1cc(OC)nc(Nc2nc(C(N)c3ccccc3)cs2)n1 (centres undefined) | x | 7 | x | 2 | x | -3 | x
Cc1cccc(C(=O)CC(=O)c2cc(Cl)ccc2O)c1 | 14 | 12 | -1 | 38 | 17 | -1 | x
CCCC(=O)c1ccc(N2CCN(C(=O)c3ccccc3)CC2)c(F)c1 | -1 | -1 | -4 | -12 | 8 | 0 | x
CCN(Cc1ccc(O)cc1)CC1CCCN(CCc2cccc(F)c2)C1 (centres undefined) | 13 | 6 | 1 | 8 | 8 | 1 | x
O=C(O)C1CCc2sc3[nH]c(=S)n(-c4ccccc4)c(=O)c3c21 (centres undefined) | -4 | 7 | -6 | 44* | 11 | 1 | 20
O=C(Oc1c(Cl)cc(Cl)c2cccnc12)c1ccco1 | 2 | 27 | -2 | 45* | x | 0 | 70*
N#Cc1c(-c2ccco2)cc(C2CC2)nc1N | -12 | 7 | -4 | 4 | 1 | 6 | x
CC(C)NC(=O)C1(C)CCCCN1Cc1ccc(OCc2ccccc2)cc1 (centres undefined) | x | 22 | x | 6 | x | -2 | x
O=[N+]([O-])c1ccc(-n2cccn2)c(-c2nn[nH]n2)c1 | -5 | -6 | 0 | -1 | 0 | 1 | x
C/C(=N\Nc1nc2ccccc2[nH]1)c1ccccn1 | 38 | 9 | -7 | 42* | x | -9 | 70*
COc1ccccc1NCC(=O)c1ccc(C)c(C)c1 | 32 | 8 | -9 | 52* | 82* | -2 | 29
Cc1ccc(O)c(C(=O)CC(=O)c2ccc(Cl)cc2)c1 | x | -2 | x | 42* | 65* | 6 | 45*
CCCS(=O)(=O)NC(=O)C1(C)CCN(C(=O)c2ccc(SC(F)(F)F)cc2)C1 (centres undefined) | x | -9 | x | 3 | x | 1 | x
CCC(c1nnnn1-c1ccc2c(c1)OCCO2)N1CCN(c2ccc(C(F)(F)F)cc2[N+](=O)[O-])CC1 (centres undefined) | x | 7 | x | -4 | x | x | x
